Screening data: PubChem BioAssay, several laboratories
Shown are actives, neighbours in structure and some others; about 5.6% of the full set was active somewhere.
CHOP UPR activ – apoptotic UPR (CHOP) activation | CHO-CHOP luciferase reporter, luminescence; percent of tunicamycin response over DMSO baseline | activation, % at 10 µM | 0.34% of 330,000 active;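 active = at 10 µM dose, activation of 40% or more, normalized to positive control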;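 also: 100% = tunicamycin at 10 µg/mL and 0% = DMSO alone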
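System: CHO CHOP reporter cells. Amount: 500 cells per well. Buffer or medium: F12 medium, 10% FBS. Compound dosing: one dose, 10 µM in 0.5% DMSO. Incubation: 6 h compound exposure at 37 °C after overnight seeding. Technique: Steady-Glo luciferase luminescence. Benchmarks: tunicamycin and DMSO controls.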
MPTP block – blocks calcium-induced mitochondrial swelling; inhibition, % at 10 µM; isolated mouse mitochondria, Ca2+ swelling absorbance, 30 min; 1.4% of 360,000 active;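 active = inhibition of 50% or more, scaled per plate between neutral and stimulator controls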;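 also: 0% = DMSO wells given calcium and 100% = 1 mM EGTA wells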
aDG glyco act – alpha-DG glycosylation activation. activation, % at 10 µM. 0.22% of 360,000 active. Pro5-aDG cells, alpha-DG glycosylation AlphaScreen (IIH6); 0% Pro5, 100% B10-LARGE cell signal;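 active = activation of at least 8% versus controls, or a plate z-score of at least 8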;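 also: Pro5 are CHO cells carrying HIG-tagged alpha-DG that lacks glycosylation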
NR3A LBD binder – modulators (binders) of human NR3A ligand-binding domain; NR3A LBD differential scanning fluorimetry, Tm shift; 0% = protein alone, 100% = glycine-bound protein; Tm shift relative to glycine control, % at 25 µM; 2.5% of 340,000 active;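 active = melting temperature shift of at least 10% of the positive control shift, at one fixed dose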
UPR XBP1 act – activators of adaptive arm of unfolded protein response (XBP1); CHO-XBP1 luciferase reporter, IRE1-XBP1 UPR activation, luminescence; percent of tunicamycin response, DMSO as zero; activation, % at 20 µM; 0.33% of 330,000 active; AID 463104;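 active = versus positive control, 20 µM dose yields 30% or more activation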;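 also: 100% = tunicamycin at 10 µg/mL and 0% = DMSO only wells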
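assay system = CHO-XBP1 luciferase reporter cells | amount = 1000 cells/well | buffer or medium = F12 plus 10% FBS | compound dosing = single point, 20 µM final compound, 1% DMSO | incubation = 16-18 h cell attachment at 37 °C, then 6 h compound exposure | detection = Steady-Glo luminescence read | controls = tunicamycin 10 µg/mL and vehicle-only wells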
CHOP inhibitor – blocks CHOP induction under ER stress; CHO-K1 CHOP-promoter luciferase, tunicamycin-induced, 15-18 h; inhibition, % at 10 µM; 3.8% of 220,000 active;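 active = compounds that reduced the stress-induced luciferase reporter signal by more than about 70% of percent inhibition, limit read from the data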;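 also: 0% = tunicamycin plus vehicle and 100% = wells without tunicamycin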
Active calls of the source: *; / = no result given; ! = a repeat was not active.

SMILES	CHOP UPR activ	MPTP block	aDG glyco act	NR3A LBD binder	UPR XBP1 act	CHOP inhibitor
O=C1C=C(c2ccc3[nH]ccc3c2)C[C@@H](c2ccc(Cl)cc2)C1	1.2	1.9	0.3	21.6*	-2.9	/
CCCCC1C2C(=O)N(c3ccc(C)cc3)C(=O)C2ON1c1ccccc1 (stereo not given)	6.0	2.1	0.0	-0.2	4.0	12.2
CCCCNC(=O)c1ccc(CNc2c(N3CCC(C(=O)OCC)CC3)c(=O)c2=O)cc1	-0.5	0.2	-0.3	11.2*!	0.2	3.5
COc1ccc(/C=C/c2ccccc2)cc1[C@H]1[C@H]2C=CC[C@@H](C)[C@@H]2C(=O)N1Cc1ccccc1	4.1	-1.7	-0.2	0.2	2.4	-12.7
CCCc1nnc(NS(=O)(=O)c2ccc(OC)cc2)s1	-0.7	-3.1	-0.1	10.1*	-1.2	1.5
Cc1cccc(NC(=O)CSc2nnc(Cn3nnc(-c4ccccc4)n3)n2-c2ccccc2)c1	0.7	4.0	0.2	-6.8	1.9	78.1*
Cc1ccc(/C=N/NC(=O)C[n+]2ccccc2)s1	1.0	0.0	0.0	-1.2	-0.9	-3.3
COc1ccc2[nH]c(=O)c(CNc3cccc(C)c3)cc2c1	5.4	-2.2	0.0	-1.9	-0.1	72.9*
COc1ccc(/C=N/NC(=O)c2[nH]c3ccc(Br)cc3c2-c2ccccc2)cc1	1.4	45.5	-0.3	18.2*	10.5	-8.3
CN(C)CCNC(=O)C(=O)NCC1CCCN1S(=O)(=O)c1cccs1 (stereo not given)	0.3	-1.6	0.1	-0.6	-3.7	/
O=C(N/N=C/c1cccc(O)c1)c1cc(-c2ccccc2)nc2ccccc12	4.6	0.0	0.1	14.6*	-2.3	/
COc1ccc(Cl)cc1NC(=O)NCC1CCN(Cc2cc(C)ccc2C)CC1	3.5	-0.8	1.1	0.0	-1.9	/
COC(=O)Cc1[nH]n(-c2nc3ccccc3s2)c(=O)c1C(C)=Nc1ccc(Cl)cc1	-10.6	-0.1	1.1	0.8	-6.5	83.0*
OC12CCCCC1C(c1ccc3c(c1)OCO3)N(Cc1ccc(F)cc1)CC2 (stereo not given)	-2.6	0.6	-0.1	-3.5	-0.4	90.2*
O=C(/C=C/c1ccccc1Cl)Nc1ccncc1	6.6	-0.5	0.8	6.6	0.6	-6.9
OCCN1CCN(c2nc(-c3ccccc3O)nc3ccccc23)CC1	0.2	0.5	0.3	18.8*	1.2	/
O=c1c(Br)c(N2CCCCC2)cnn1-c1ccccc1	3.3	2.4	-0.2	0.8	-4.8	4.9
CCCCCCC(=O)N1C/C=C\C(c2ccc(OC)cc2)N(Cc2ccc(F)cc2)C(=O)[C@H]1Cc1ccccc1 (stereo not given in full)	10.2	/	/	-0.8	-2.4	49.7
OC12CCCCC1C(c1ccc3c(c1)OCO3)N(Cc1cccc(F)c1)CC2 (stereo not given)	/	-1.3	-0.2	-0.4	/	60.7
C#CCn1c(S(=O)(=O)Cc2ccccc2Cl)nc(-c2ccccc2)c1-c1ccccc1	0.8	-0.5	0.4	-1.4	-3.3	80.4*
CC(=O)c1cccc(NC(=O)CSc2nc3ccccc3c(=O)n2CCCN2CCOCC2)c1	0.2	-0.1	-0.2	2.4	-2.5	/
COc1cc(C(=O)COC(=O)C2CCN(c3ccc(C(F)(F)F)cn3)CC2)ccc1OC(F)F	1.3	-0.7	0.2	11.2*	-2.4	/
COc1ccccc1Nc1nc(-c2cccc(N3C(=O)c4ccccc4C3=O)c2)cs1	-1.4	-1.9	-0.4	15.5*	0.0	48.8
O=C(COC(=O)c1ccco1)c1ccccc1	4.1	-0.4	0.1	-4.8	-2.8	/
O=C(CCCCCn1nnc2ccccc2c1=O)Nc1ccccc1Cl	-0.3	-0.7	0.0	-0.7	-2.8	/
SMILES	CHOP UPR activ	MPTP block	aDG glyco act	NR3A LBD binder	UPR XBP1 act	CHOP inhibitor
CCN(CC)c1ccc(NC(=O)c2ccccc2)cc1S(=O)(=O)Nc1ccccc1OC	1.0	4.4	0.1	3.5	-2.4	15.4
Oc1cccc(Nc2nc(-c3ccccc3Cl)nc3ccccc23)c1	-0.4	0.9	0.0	17.3*	-1.2	/
C[C@@H]1Cc2c(O)c(O)cc(O)c2C(=O)O1	-1.9	1.8	-0.2	-0.5	-4.8	-21.5
COc1ccc(C(=O)N/N=C/c2c[nH]c3ccccc23)cc1	4.5	-0.6	0.0	36.6*	-3.4	/
COc1ccc(-c2cc(=O)c3cc(OC)ccc3o2)cc1	-3.6	0.2	0.4	-1.8	-0.5	78.2*
COc1ccc(NC(=O)c2cc(S(=O)(=O)N3CCCCC3)c[nH]2)cc1Cl	3.0	-0.8	0.2	24.8*	-3.0	/
O=C(C1CCCN(Cc2ccccc2)C1)N1CCCCC1 (stereo not given)	0.4	-1.1	-0.1	3.5	-2.6	12.4
O=C(CN1C(=O)S/C(=C\C=C\c2ccccc2)C1=O)Nc1ccc(O)cc1	9.9	1.2	-0.5	14.9*	-0.1	91.4*
COc1cccc(CN(CCC(C)C)S(=O)(=O)c2cc(Br)ccc2Br)c1	/	-0.3	0.0	15.4*	/	/
Cc1ccc(N2C3=C(C(=O)CC(C)(C)C3)C(c3cn(C)nc3C)C3=C2CC(C)(C)CC3=O)cc1	0.7	2.4	0.0	-0.1	-1.1	/
COc1ccc(NS(=O)(=O)c2ccc3c(c2)NC(=O)CO3)cc1	0.1	0.8	-0.1	2.2	-4.6	15.8
Cc1onc(-c2ccccc2)c1C(=O)OCC(=O)Nc1ccc2c(c1)OCO2	-0.7	3.3	0.4	-2.2	-1.3	9.7
CCCNC(=O)C1(C)CCCN(Cc2ccccc2C#N)C1 (stereo not given)	/	2.7	-0.3	/	/	/
CC(=O)c1c(C)nn(CC(O)Cn2c3c(c4cc(C)ccc42)CCCC3=O)c1C (stereo not given)	2.8	0.2	-0.1	-1.5	-2.6	25.0
CC(C)C(NS(=O)(=O)c1cccc2nsnc12)C(=O)N1CCCCC1 (stereo not given)	0.0	-1.9	-0.1	3.0	-1.0	/
CCc1cc(=O)[nH]c(SCC(=O)Nc2ccc3c(c2)OCCO3)n1	-1.1	-0.8	-0.2	2.0	-4.5	/
CCOc1ccc(CCNC(=O)C2=C(C)C(=O)OC23CCCCC3)cc1OCC	0.3	3.5	-0.3	-2.5	0.7	-1.6
CC(NC(=O)c1ccco1)C(=O)N1CCN(c2ccccc2)CC1 (stereo not given)	4.3	0.1	-0.2	-1.7	-2.7	/
Cc1cc(C)n(-c2ccc(C(=O)Nc3cccc(S(=O)(=O)N(C)C)c3)cc2)n1	2.5	3.2	2.0	3.0	1.2	58.0
CCCCOC(=O)NC(NCC(O)c1ccccc1)(C(F)(F)F)C(F)(F)F (stereo not given)	-2.0	0.9	0.1	0.8	-1.1	80.6*
CCc1nnc(NC(=O)c2ccc(S(=O)(=O)N3CCc4ccccc4C3)cc2)s1	1.2	5.4	-0.1	-1.3	1.1	82.3*
O=S(=O)(c1ccc(SCCOc2ccc(Cl)cc2)nc1)N1CCCC1	-0.3	-1.3	0.3	5.7	-1.1	/
CSc1ccccc1NC(=O)CN(Cc1ccc(Cl)cc1)S(C)(=O)=O	-3.2	-1.1	0.1	-0.9	-2.8	76.8*
Oc1ccc(-c2csc(Nc3ccccn3)n2)c(O)c1	5.0	2.6	0.1	35.6*	5.9	/
Cc1nn(C2CCS(=O)(=O)C2)c2nc(C3CC3)cc(C(=O)Nc3ccc(C(N)=O)cc3)c12 (stereo not given)	-0.5	-0.3	0.3	1.1	-0.5	/
